Data published in ChEMBL document CHEMBL1156653, “Bioactive asterric acid derivatives from the Antarctic ascomycete fungus Geomyces sp” (J Nat Prod, 2008).
≈ marks a conversion by molar mass, not a printed value.

What was measured:
Type in all cases: functional, organism-based
Staphylococcus aureus = test: Antimicrobial activity against Staphylococcus aureus ATCC 6538
In short: (§1)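 Bacteria grown on Mueller-Hinton agar, then in broth at 37 °C for 24 h. Final suspension was 10^6 cells/mL in MHB. Samples were 10 mg/mL DMSO stocks, serially diluted and tested in triplicate. Absorbance at 595 nm was read after incubation. IC50 came from plotting inhibition rate vs concentration. MIC was the lowest concentration completely inhibiting growth.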

Streptococcus pneumoniae = test: Antimicrobial activity against Streptococcus pneumoniae CGMCC 1.1692; in short: as §1
Escherichia coli = test: Antimicrobial activity against Escherichia coli CGMCC 1.2340; in short: as §1
Aspergillus fumigatus = test: Antifungal activity against Aspergillus fumigatus ATCC 10894
In short: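 A. fumigatus grown on potato dextrose agar, then in broth at 28 °C for 48 h. Final inoculum was 10^4 mycelial fragments/mL in PDB. Samples were 10 mg/mL DMSO stocks, serially diluted and tested in triplicate. A595 was read after incubation. IC50 came from the inhibition-rate vs concentration plot. MIC was the lowest concentration giving complete growth inhibition.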

Compound	IC50 (Staphylococcus aureus) [µM]	MIC (Staphylococcus aureus) [µM]	IC50 (Streptococcus pneumoniae) [µM]	MIC (Streptococcus pneumoniae) [µM]	IC50 (Escherichia coli) [µM]	MIC (Escherichia coli) [µM]	IC50 (Aspergillus fumigatus) [µM]	MIC (Aspergillus fumigatus) [µM]
COC(=O)C1=CC(=O)C=C(OC)[C@]12Oc1cc(C)cc(OC(=O)c3c(O)cc(C)cc3Oc3c(OC)cc(O)cc3C(=O)OC)c1C2=O [GEOMYCIN C]	17.3	75.8 (≈ 50.1 µg/mL)	36.2	152 (≈ 100 µg/mL)	12.9	30.3 (≈ 20 µg/mL)	–	–
CCCCOC(=O)c1c(O)cc(C)cc1Oc1c(OC)cc(O)cc1C(=O)OC [BUTYL ASTERRATE]	> 50	–	> 50	–	> 50	–	> 50	–
COC(=O)c1cc(OC(=O)c2c(O)cc(C)cc2Oc2c(OC)cc(O)cc2C(=O)OC)cc(OC)c1Oc1cc(C)cc(O)c1C(=O)O [GEOMYCIN B]	–	–	–	–	–	–	0.86	29.5 (≈ 20 µg/mL)
COC(=O)c1cc(OC(=O)c2c(O)cc(C)cc2Oc2c(OC)cc(O)cc2C(=O)OC)cc(OC)c1Oc1cc(C)cc(O)c1C(=O)OC [GEOMYCIN A]	> 50	–	> 50	–	> 50	–	> 50	–
CN[C@@H]1[C@H](O[C@H]2[C@H](O[C@H]3[C@H](O)[C@@H](O)[C@H](N=C(N)N)[C@@H](O)[C@@H]3N=C(N)N)O[C@@H](C)[C@]2(O)C=O)O[C@@H](CO)[C@H](O)[C@H]1O [STREPTOMYCIN]	–	–	–	–	1.05	11.2 (≈ 6.51 µg/mL)	–	–
CCOC(=O)c1c(O)cc(C)cc1Oc1c(OC)cc(O)cc1C(=O)OC [ETHYL ASTERRATE]	> 50	–	> 50	–	> 50	–	> 50	–
OC(Cn1cncn1)(Cn1cncn1)c1ccc(F)cc1F [FLUCONAZOLE]	–	–	–	–	–	–	7.35	163 (≈ 50 µg/mL)
